Results reported in ChEMBL document CHEMBL1155754, “Samioside, a new phenylethanoid glycoside with free-radical scavenging and antimicrobial activities from Phlomis samia” (J Nat Prod, 2001).
pIC50: −log10 of the molar value. Values after ≈ are worked out from the molar mass of the structure shown. Each block holds one molecule with its values, some of them ahead of it.

Assays:
Format in all cases: functional
[1] = tested on: Radical scavenging activity; experiment: Antioxidant activity assessed as DPPH free radical scavenging activity after 30 mins; design: concentration or dose not given beside the values
Outline: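 Sample mixed with DPPH in ethanol and left 30 min at 37 °C. Optical density read at 515 nm. Ethanol replaced DPPH for the blank and DMSO replaced sample for the control. IC50 (amount scavenging 50% of DPPH) came from regression of average percent DPPH reduction against concentration, over three separate tests.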

Staphylococcus aureus [2] = experiment: Antimicrobial activity against Staphylococcus aureus ATCC 25923 by agar dilution method
Outline: (§1)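 Agar dilution against the listed ATCC bacterial strains. MIC taken as the lowest concentration preventing visible growth.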

Candida tropicalis = experiment: Antimicrobial activity against Candida tropicalis ATCC 13801 by disk diffusion method
Outline: (§2)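 Bauer-Kirby disk diffusion against the listed ATCC bacterial and Candida strains. Growth inhibition read as zone of inhibition diameter (mm). Three repeat experiments, reported as averages.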

Nakaseomyces glabratus = experiment: Antimicrobial activity against Candida glabrata ATCC 28838 by disk diffusion method; outline: as §2
Candida albicans = experiment: Antimicrobial activity against Candida albicans ATCC 10231 by disk diffusion method
Outline: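 Bauer-Kirby disk diffusion against Candida albicans ATCC 10231; experiments repeated three times, results expressed as average values (zone of inhibition).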

Escherichia coli [3] = experiment: Antimicrobial activity against Escherichia coli ATCC 25922 by agar dilution method; outline: as §1
Klebsiella pneumoniae [4] = experiment: Antimicrobial activity against Klebsiella pneumoniae ATCC 13883 by disk diffusion method; outline: as §2
[5] = tested on: Staphylococcus epidermidis; experiment: Antimicrobial activity against Staphylococcus epidermidis ATCC 12228 by disk diffusion method; outline: as §2
Staphylococcus aureus [6] = experiment: Antimicrobial activity against Staphylococcus aureus ATCC 25923 by disk diffusion method; outline: as §2
Pseudomonas aeruginosa [7] = experiment: Antimicrobial activity against Pseudomonas aeruginosa ATCC 27853 by agar dilution method; outline: as §1
Pseudomonas aeruginosa [8] = experiment: Antimicrobial activity against Pseudomonas aeruginosa ATCC 27853 by disk diffusion method; outline: as §2
Enterobacter cloacae [9] = experiment: Antimicrobial activity against Enterobacter cloacae ATCC 13047 by disk diffusion method; outline: as §2
Escherichia coli [10] = experiment: Antimicrobial activity against Escherichia coli ATCC 25922 by disk diffusion method; outline: as §2
Klebsiella pneumoniae [11] = experiment: Antimicrobial activity against Klebsiella pneumoniae ATCC 13883 by agar dilution method; outline: as §1
Enterobacter cloacae [12] = experiment: Antimicrobial activity against Enterobacter cloacae ATCC 13047 by agar dilution method; outline: as §1
[13] = tested on: Staphylococcus epidermidis; experiment: Antimicrobial activity against Staphylococcus epidermidis ATCC 12228 by agar dilution method; outline: as §1

SMILES: COc1cc(-c2cc(=O)c3c(O)cc(O)cc3o2)ccc1O
- Activity [1]: < 40%

SMILES: COc1ccc(-c2oc3cc(O)cc(O)c3c(=O)c2OC)cc1
- Activity [1]: < 40%

SMILES: O=c1cc(-c2ccc(O)cc2)oc2cc(O)cc(O)c12
- Activity [1]: < 40%

- MIC (Staphylococcus aureus [2]): 400 µg/mL (≈ 640 µM)
- pIC50 [1]: 4.31
SMILES: C[C@@H]1O[C@@H](O[C@@H]2[C@@H](O)[C@H](OCCc3ccc(O)c(O)c3)O[C@H](CO)[C@H]2OC(=O)/C=C/c2ccc(O)c(O)c2)[C@H](O)[C@H](O)[C@H]1O [ACETOSIDE]
- Activity [1]: > 70%

SMILES: C[C@@H]1[C@H](O)[C@@H](C)/C=C/C=C/C=C/C=C/C=C/C=C/C=C/[C@H](O[C@@H]2O[C@H](C)[C@@H](O)[C@H](N)[C@@H]2O)C[C@@H]2O[C@](O)(C[C@@H](O)C[C@@H](O)[C@H](O)CC[C@@H](O)C[C@@H](O)CC(=O)O[C@H]1C)C[C@H](O)[C@H]2C(=O)O [AMPHOTERICIN B]
- inhibition zone (IZ) (Candida tropicalis): 22 mm
- inhibition zone (IZ) (Nakaseomyces glabratus): 24 mm
- inhibition zone (IZ) (Candida albicans): 20 mm

- pIC50 [1]: 4.18
SMILES: O=C(O)/C=C/c1ccc(O)c(O)c1 [CAFFEIC ACID]

SMILES: O=C(O)c1cc(O)c(O)c(O)c1 [GALLIC ACID]
- pIC50 [1]: 4.75

- MIC (Staphylococcus aureus [2]): 4 µg/mL (≈ 8.41 µM)
- MIC (Escherichia coli [3]): 10 µg/mL (≈ 21 µM)
- MIC (Pseudomonas aeruginosa [7]): 8.8 µg/mL (≈ 18.5 µM)
- MIC (Klebsiella pneumoniae [11]): 8 µg/mL (≈ 16.8 µM)
- MIC (Enterobacter cloacae [12]): 8 µg/mL (≈ 16.8 µM)
- MIC [13]: 4 µg/mL (≈ 8.41 µM)
SMILES: CCN[C@@H]1C[C@H](N)[C@@H](O[C@H]2OC(CN)=CC[C@H]2N)[C@H](O)[C@H]1O[C@H]1OC[C@](C)(O)[C@H](NC)[C@H]1O [NETILMICIN]
- inhibition zone (IZ) (Klebsiella pneumoniae [4]): 25 mm
- inhibition zone (IZ) [5]: 24 mm
- inhibition zone (IZ) (Staphylococcus aureus [6]): 22 mm
- inhibition zone (IZ) (Pseudomonas aeruginosa [8]): 20 mm
- inhibition zone (IZ) (Enterobacter cloacae [9]): 22 mm
- inhibition zone (IZ) (Escherichia coli [10]): 23 mm

- MIC (Staphylococcus aureus [2]): 460 µg/mL (≈ 608 µM)
- MIC (Escherichia coli [3]): 520 µg/mL (≈ 687 µM)
- pIC50 [1]: 4.62
- MIC (Pseudomonas aeruginosa [7]): 850 µg/mL (≈ 1120 µM)
- MIC (Klebsiella pneumoniae [11]): 790 µg/mL (≈ 1040 µM)
- MIC (Enterobacter cloacae [12]): 890 µg/mL (≈ 1180 µM)
- MIC [13]: 480 µg/mL (≈ 634 µM)
SMILES: C[C@@H]1O[C@@H](O[C@@H]2[C@@H](O)[C@H](OCCc3ccc(O)c(O)c3)O[C@H](CO)[C@H]2OC(=O)/C=C/c2ccc(O)c(O)c2)[C@H](O)[C@H](O)[C@H]1O[C@@H]1OC[C@](O)(CO)[C@H]1O [SAMIOSIDE]
- inhibition zone (IZ) (Klebsiella pneumoniae [4]): 11 mm
- inhibition zone (IZ) [5]: 16 mm
- inhibition zone (IZ) (Staphylococcus aureus [6]): 12 mm
- Activity [1]: > 70%
- inhibition zone (IZ) (Pseudomonas aeruginosa [8]): 10 mm
- inhibition zone (IZ) (Enterobacter cloacae [9]): 10 mm
- inhibition zone (IZ) (Escherichia coli [10]): 15 mm
- inhibition zone (IZ) (Candida tropicalis): 10 mm
- inhibition zone (IZ) (Nakaseomyces glabratus): 11 mm
- inhibition zone (IZ) (Candida albicans): 8 mm
